A selection: hits, their analogues and other compounds. The true share with any hit is near 1.3%.
PfG6PD inh – PfG6PD (Plasmodium falciparum) enzyme inhibition; PfGluPho enzyme, NADPH resazurin-diaphorase fluorescence; inhibition, % at 20 µM; hit rate 0.78% among 350,000; AID 504690;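 active means inhibition reaching at least a set limit at 20 µM in the primary screen, cut at about 59% in these data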;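 further: 0% = DMSO wells with substrate and 100% = DMSO wells lacking glucose-6-phosphate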
TbHK1 inh – blocks Trypanosoma brucei hexokinase 1 activity; recombinant TbHK1, G6PDH-coupled NADH A340; hit rate 0.11% among 220,000; inhibition, % at 10 µM; AID 1430;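 active means inhibition of 50% or more in the single-dose primary screen; inactive means inhibition below 50%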
HKDC1 inh – blocks human hexokinase HKDC1 activity | Q2TB90 | recombinant HKDC1, G6PDH/diaphorase resazurin coupled fluorescence | inhibition, % at 20 µM | hit rate 0.16% among 340,000 | AID 493160;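 active means inhibition above about 35% when tested at 20 µM, limit read from the data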;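 further: plate controls were DMSO wells with enzyme for no effect and DMSO wells lacking enzyme for full effect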
Target sequence (Q2TB90 whole entry, looked up): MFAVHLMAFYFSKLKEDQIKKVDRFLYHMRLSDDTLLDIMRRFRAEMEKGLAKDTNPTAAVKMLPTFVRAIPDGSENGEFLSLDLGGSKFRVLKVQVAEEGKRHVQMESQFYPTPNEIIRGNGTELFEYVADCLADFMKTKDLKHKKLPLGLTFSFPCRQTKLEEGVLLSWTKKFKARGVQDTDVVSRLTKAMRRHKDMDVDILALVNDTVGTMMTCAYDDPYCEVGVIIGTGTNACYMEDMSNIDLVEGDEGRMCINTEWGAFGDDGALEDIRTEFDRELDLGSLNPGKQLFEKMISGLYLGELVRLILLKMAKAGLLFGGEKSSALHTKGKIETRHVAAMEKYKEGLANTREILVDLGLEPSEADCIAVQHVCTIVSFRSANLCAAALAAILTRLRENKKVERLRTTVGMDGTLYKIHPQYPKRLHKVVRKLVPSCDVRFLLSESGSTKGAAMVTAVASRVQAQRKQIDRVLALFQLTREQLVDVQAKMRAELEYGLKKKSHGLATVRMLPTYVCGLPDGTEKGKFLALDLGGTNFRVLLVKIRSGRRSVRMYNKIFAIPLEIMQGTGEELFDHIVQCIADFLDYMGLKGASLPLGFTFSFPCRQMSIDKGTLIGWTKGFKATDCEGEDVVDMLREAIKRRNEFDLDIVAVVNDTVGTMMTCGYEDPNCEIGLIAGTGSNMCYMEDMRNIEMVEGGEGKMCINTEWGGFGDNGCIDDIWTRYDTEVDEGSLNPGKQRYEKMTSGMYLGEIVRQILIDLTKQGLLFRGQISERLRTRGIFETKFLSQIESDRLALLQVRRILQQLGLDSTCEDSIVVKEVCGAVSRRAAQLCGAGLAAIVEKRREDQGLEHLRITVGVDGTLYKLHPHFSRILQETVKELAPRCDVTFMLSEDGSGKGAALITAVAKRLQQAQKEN
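test system = in-house recombinant HK5 (HKDC1) enzyme | amount = HKDC1 at 5 µg/mL | control set = DMSO-enzyme wells negative, buffer-substituted wells positive | compound = one dose of 20 µM, 1% DMSO | schedule = reaction time 90 min, room temperature, protected from light | technique = resorufin fluorescence at 613 nm | reagent = glucose with 1 mM ATP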
Diaphorase act – counter-screen for diaphorase-based assays: diaphorase activators and chemical reducers. AID 1229. hit rate 0.005% among 190,000. activation factor at 20 µM. Diaphorase/resazurin coupled assay, resorufin fluorescence, 16 min; stronger effect = higher value; 1 = vehicle wells, 0 = NADH-free wells;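 active means diaphorase activity raised at least twofold by the compound at 20 µM; inactive means activation factor below 2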
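Test system: Clostridium kluyveri diaphorase, purified enzyme. Buffer or medium: 50 mM HEPES pH 7.4 buffer plus MgCl2 and Tween 20. Also added: 0.114 mM NADH and 0.1 mM resazurin, final amounts. Dosing: compound 20 µM once, DMSO 1%. Schedule: 16 min enzyme reaction, ambient temperature. Detection: fluorescence of resorufin, 544 nm excitation, 590 nm emission.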
Diaphorase inh – diaphorase inhibition or chemical oxidation counter-screen | inhibition, % at 20 µM | hit rate 0.69% among 190,000 | AID 1217 | diaphorase resazurin-to-resorufin fluorescence, NADH, 16 min; bacterial (C. kluyveri) enzyme, not human;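 active means primary screen inhibition at 20 µM above a set limit, cut at about 50% in these data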;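 further: plate controls were DMSO with full reaction for no effect and wells lacking NADH for full effect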
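Test system: Clostridium kluyveri diaphorase enzyme / Quantity: diaphorase at 0.14 U/mL in enzyme working solution / Incubation: 16-min room-temperature incubation before reading / Benchmarks: NADH-free wells as positive control, DMSO-only neutral wells / Signal: resorufin fluorescence 544/590 nm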
G6PDH CS – counter-screen for G6PDH assay hits: L. mesenteroides G6PDH inhibition | Purified L. mesenteroides G6PDH, diaphorase/resazurin coupled fluorescence, 45 min | inhibition, % at 5 µM | hit rate 0.12% among 200,000 | AID 1020; in the data active means inhibition above about 50%
PfGluPho conf – PfG6PD inhibition, single-dose confirmed; shares compounds with PfG6PD inh; recombinant PfGluPho, NADPH-diaphorase-resazurin fluorescence; inhibition, % at 20 µM; hit rate 34% among 2,400; AID 504753;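 active means inhibition of at least 50% at 20 µM in any single replicate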;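 further: 0% = DMSO with substrate and 100% = DMSO lacking glucose-6-phosphate substrate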
Diaph ctr 10uM – diaphorase inhibition or oxidation at 10 uM NADPH; hit rate 39% among 820; AID 504862; shares compounds with PfG6PD inh; diaphorase-coupled resazurin reduction, fluorescence, NADPH 10 uM; inhibition, % at 20 µM;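 active means average inhibition reaching 50% or more with the compound at 20 µM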;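 further: resorufin red fluorescence formed as diaphorase reduces resazurin using NADPH; 0% = DMSO with enzyme and 100% = DMSO without enzyme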
Diaph ctr 30uM – counter-screen for P. falciparum G6PD inhibitors: diaphorase inhibitors, oxidizers. Diaphorase/resazurin coupled assay, resorufin fluorescence, 30 uM NADPH. shares compounds with PfG6PD inh. hit rate 29% among 820. inhibition, % at 20 µM;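 active means inhibition averaging 50% or more, tested at 20 µM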;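 further: 0% = DMSO with enzyme and 100% = DMSO wells lacking diaphorase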
* marks the source's active call; other numbers are inactive results.

CCC(C)C(=O)Nc1nnc(CCc2ccccc2)s1 (stereo not given) was read as PfG6PD inh 2 and HKDC1 inh 1.
For Oc1c(N=Nc2ccccc2)sc2ccccc12 the results were PfG6PD inh 60*, TbHK1 inh -1, HKDC1 inh -2 and PfGluPho conf 13.
Screening CCN(CC)c1ccc(NC(=O)c2ccccc2F)cc1S(=O)(=O)Nc1ccccc1OC returned PfG6PD inh 52, TbHK1 inh 8, HKDC1 inh -5, Diaphorase act 0.7, Diaphorase inh 29 and G6PDH CS 4.
`CCN(CC(=O)Nc1c(F)cccc1F)C(=O)c1cc(C)oc1C` gave PfG6PD inh -10 and HKDC1 inh -4.
Screening Clc1ccccc1-c1nnc2sc(-c3ccc4c(c3)OCO4)nn12 returned PfG6PD inh 63*, TbHK1 inh -10, HKDC1 inh 0, Diaphorase act 1, Diaphorase inh 2, G6PDH CS -51 and PfGluPho conf 41.
`COc1ccc(CSCC(=O)N/N=C/c2ccccc2OCc2ccccc2)cc1` gave PfG6PD inh 89*, TbHK1 inh 5, HKDC1 inh -2, Diaphorase act 0.9, Diaphorase inh 12, G6PDH CS 0 and PfGluPho conf 20.
`Fc1cccc(Cl)c1CNc1ccc(N2CCCC2)cc1` gave PfG6PD inh 106*, TbHK1 inh -1, HKDC1 inh 9, Diaphorase act 0.2, Diaphorase inh 79*, G6PDH CS 22, PfGluPho conf 87*, Diaph ctr 10uM 2 and Diaph ctr 30uM 2.
`CCOC(=O)C1=CN(CC2CCCCC2)CCC1=O` gave PfG6PD inh 5 and HKDC1 inh -8.
For Cc1nc2c(=O)[nH]c(=S)n(C)c2nc1C the results were PfG6PD inh 65*, TbHK1 inh -22, HKDC1 inh -20, Diaphorase act 1, Diaphorase inh 2, G6PDH CS 5 and PfGluPho conf 35.
`CN1/C(=N\O)c2cccc3cccc1c23` gave PfG6PD inh 76*, TbHK1 inh -12, HKDC1 inh 9, Diaphorase act 0.7, Diaphorase inh 33, G6PDH CS 45 and PfGluPho conf 46.
For COc1ccc(OC)c(/C=N\NC(=O)CSc2nnc(CCCc3ccc(OC)c(C)c3)o2)c1 the results were PfG6PD inh 96*, TbHK1 inh 0, HKDC1 inh 2, Diaphorase act 0.8, Diaphorase inh 15, G6PDH CS 4 and PfGluPho conf 22.
CN(C)CCCn1c2c(c(SCC(=O)Nc3cccc4ccccc34)nc1=O)CCCC2 was read as PfG6PD inh 4 and HKDC1 inh 8.
C/C(=N\NC(=O)c1cc(C2CC2)nc2ccccc12)c1ccc(C)s1 was read as PfG6PD inh -20, TbHK1 inh -6, HKDC1 inh -5, Diaphorase act 1, Diaphorase inh 4 and G6PDH CS 11.
`CCN(CC)S(=O)(=O)c1cccc(C(=O)N/N=C/c2ccc(O)c(O)c2O)c1` gave PfG6PD inh 66*, TbHK1 inh 19, HKDC1 inh 2, Diaphorase act 0.2, Diaphorase inh 80*, G6PDH CS 10, PfGluPho conf 71*, Diaph ctr 10uM 76* and Diaph ctr 30uM 86*.
For O=C(CSc1ccc(Cl)cc1)N/N=C/c1ccc([N+](=O)[O-])o1 the results were PfG6PD inh 110*, HKDC1 inh 10, PfGluPho conf 82*, Diaph ctr 10uM 81* and Diaph ctr 30uM 66*.
Screening CCCCCn1c(-c2ccco2)nc2nc3ccccc3nc21 returned PfG6PD inh 64*, TbHK1 inh -26, HKDC1 inh 1, Diaphorase act 0.9, Diaphorase inh 14, G6PDH CS -24 and PfGluPho conf 34.
O=c1oc(CCCO)cc2ccccc12 was read as PfG6PD inh -3 and HKDC1 inh 0.
